In the library only some 4.6% were active in any assay of this set; here they are far more common.
OX1R antag-1 = blocks the human orexin 1 receptor; O43613; CHO/OX1R cells, Fluo-8 calcium fluorescence, orexin A; inhibition, % at 5 µM; hit rate 0.43% among 330,000;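 active = inhibition above its plate's threshold, mean inhibition of all tested compounds on the plate plus 3 SD, cut at about 37% in these data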;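 note: 0% = orexin A challenge wells and 100% = SB-334867-A antagonist wells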
TAAR1 agonist = human TAAR1 agonism; hit rate 0.99% among 360,000; AID 624467; CHO RD-HGA16 TAAR1, Fluo-8 calcium fluorescence; vehicle wells 0%, saturating PEA agonist 100%; activation, % at 3 µM;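 active = activation above the mean activation of all test compounds in the run plus 3 SD, cut at about 38% in these data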
Target sequence (Q96RJ0 whole entry, looked up): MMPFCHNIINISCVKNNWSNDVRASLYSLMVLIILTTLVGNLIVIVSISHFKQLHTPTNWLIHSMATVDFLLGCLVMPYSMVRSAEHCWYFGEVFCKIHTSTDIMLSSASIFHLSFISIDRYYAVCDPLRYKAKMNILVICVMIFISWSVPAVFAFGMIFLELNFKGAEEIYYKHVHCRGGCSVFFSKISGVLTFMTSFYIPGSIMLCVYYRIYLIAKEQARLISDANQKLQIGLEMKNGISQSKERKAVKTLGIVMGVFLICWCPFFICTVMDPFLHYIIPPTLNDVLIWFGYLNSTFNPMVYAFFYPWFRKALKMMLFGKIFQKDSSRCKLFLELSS
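Repeats: no replicates (n 1) | Material: CHO-derived RD-HGA16 cells with stable Gα16 and human TAAR1 | Technique: Kinetic Fluo-8 calcium fluorescence | Schedule: 17-24 h seeding, 75 min 37 °C dye, 30 min RT | Evaluation: % activation from peak over basal fluorescence ratio, DMSO-to-PEA scaled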
OX1R antag-2 = antagonists of human orexin 1 receptor (OX1R). O43613. hit rate 1.8% among 330,000. inhibition, % at 6.6 µM. OX1R-expressing cells, FRET antagonist read-out; in the data active = inhibition mostly above about 38%, no sharp cut-off; inactive = mostly below about 40%;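 note: 0% = agonist challenge alone and 100% = reference antagonist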
CHO parental Ca = signal in parental CHO cells, OX1R antagonist counter-screen. parental CHO-K1, ATP-induced calcium, Fluo-8 fluorescence. inhibition, % at 5.6 µM. hit rate 0.63% among 330,000. AID 463079;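 active = inhibition above that plate's mean sample inhibition plus 3 SD, cut at about 26% in these data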;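 note: 0% = ATP-challenged DMSO wells and 100% = DMSO wells without ATP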
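Assay system – parental CHO cells · Reagent – ATP stimulus · Detection – intracellular calcium via Fluo-8 no-wash fluorescent dye · Evaluation – percent inhibition of ATP-evoked calcium rise, normalized to controls · Controls – ATP wells versus no-ATP DMSO wells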
TAAR1 antagonist = antagonists of human TAAR1; CHO RD-HGA16 TAAR1, Fluo-8 calcium fluorescence, antagonist; inhibition, % at 3 µM; hit rate 1.5% among 360,000; Q96RJ0;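 active = inhibition above a per-plate cutoff, the mean inhibition of test compounds on that plate plus 3 SD, cut at about 49% in these data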;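 note: 0% = DMSO plus EC80 beta-PEA response and 100% = DMSO alone without agonist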
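Test system – hTAAR1-expressing CHO RD-HGA16 cells, Gα16-coupled · Also added – β-PEA at EC80 concentration, post-compound challenge · Compound – 3 µM, single point · Incubation – dye loading 75 min at 37 °C, then 30 min room temperature · Measured by – Fluo-8 intracellular calcium dye fluorescence, real-time kinetic reads · Benchmarks – vehicle and agonist controls · Replicates – singlicate, one well per test compound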
GPR7 antagonist = antagonists of human GPR7 (neuropeptides B/W receptor 1). GPR7-expressing cells, fluorescence antagonist assay. hit rate 1.1% among 290,000. inhibition, % at 4.4 µM; in the data active = inhibition above about 16%, passing the limit was not always enough;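 note: cells stimulated with the agonist NPW; 0% = agonist with vehicle and 100% = vehicle without agonist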
OX1R HTRF conf = OX1R (human) antagonism, HTRF confirmed; hit rate 49% among 1,800; AID 492964; inhibition, % at 6.6 µM; shares compounds with OX1R antag-2; OX1R-expressing cells, HTRF antagonist assay; in the data active = inhibition above about 55%;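 note: CHO cells expressing OX1R stimulated with orexin A at about EC80; 0% = agonist challenge alone and 100% = reference antagonist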
CHO-K1 HTRF cnt = counter-screen: parental CHO-K1 HTRF response. shares compounds with OX1R antag-2. parental CHO-K1 cells, HTRF counterscreen. inhibition, % at 6.6 µM. hit rate 48% among 1,800. AID 493232; in the data active = inhibition above about 17%;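 note: 0% = agonist challenge with vehicle and 100% = vehicle alone without agonist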
* hit, by the source's call; x = no result shown.

SMILES	OX1R antag-1	TAAR1 agonist	OX1R antag-2	CHO parental Ca	TAAR1 antagonist	GPR7 antagonist	OX1R HTRF conf	CHO-K1 HTRF cnt
CCOC(=O)C1CCN(C(=O)C2CCN(C(=O)c3ccc([N+](=O)[O-])cc3)CC2)CC1	-9	x	81*	-7	x	15	34	26*
C=CC1CN(C(=O)OCC(Cl)(Cl)Cl)C2CC3c4ccc(OC)cc4NC3C3CC1C2CO3 (stereo not given)	-32	x	6	-28	x	x	x	x
COC(=O)c1cc(C(=O)OCC(=O)N(C)C2CCS(=O)(=O)C2)cc([N+](=O)[O-])c1 (stereo not given)	-8	1	120*	-12	-11	-9	88*	70*
CCOC(=O)N1CCC(NC(=O)C(NS(=O)(=O)c2cccc3nsnc23)c2ccccc2)CC1 (stereo not given)	-27	9	91*	-15	-13	-17	34	13
CN(C)S(=O)(=O)c1ccc(NC(=O)COc2ncnc3sccc23)cc1	-4	2	25	-1	-5	-3	x	x
NC(=O)c1cccc2cc3ccccc3cc12	4	15	77*	-18	10	0	26	15
NS(=O)(=O)c1ccc(O)c(NC(=O)c2ccc([N+](=O)[O-])cc2)c1	-12	3	92*	-2	-17	-6	41	47*
O=C(CSc1ccc([N+](=O)[O-])cn1)Nc1ccc2[nH]c(=O)[nH]c2c1	5	2	93*	-3	-19	7	28	24*
COc1ccc([N+](=O)[O-])cc1NS(=O)(=O)c1cc(C(=O)O)ccc1OC	-21	1	16	3	-28	-10	x	x
CN(C)CCCNc1ccc(S(N)(=O)=O)cc1[N+](=O)[O-]	2	7	122*	-4	4	-7	39	55*
O=C(c1nc2nc(-c3ccccc3)cc(C(F)(F)F)n2n1)N1CCOCC1	0	2	77*	-4	-17	-9	22	27*
O=C(CS(=O)(=O)c1ccccc1)N1CCN(c2ccccc2)CC1	-15	2	14	5	-3	x	x	x
O=[N+]([O-])c1cccc(OCc2cn3cccnc3n2)c1	-13	1	130*	-7	-19	-8	30	27*
Fc1ccc(NC(=S)Nc2cccnc2)c(Cl)c1	-9	0	98*	-3	-9	-4	18	3
Cc1ccc(/C=c2\sc3n(c2=O)CN(c2cccc(Br)c2)CN=3)o1	-7	15	80*	0	-5	-1	18	13
O=C(Nc1ccccc1)N1CCCN(Cc2ccccc2F)C1	-20	2	3	-9	-12	-2	x	x
CC(=O)N1CCc2c(sc(NC(=O)c3ccc([N+](=O)[O-])o3)c2C#N)C1	x	16	x	x	-18	-9	x	x
CCOn1c(=O)c(-c2ccc(OC)c(OC)c2)[n+]([O-])c2ccccc21	3	0	103*	4	4	-9	40	37*
CCOC(=O)c1c(N)n(CCOC(=O)c2cccs2)c2nc3ccccc3nc12	-3	11	78*	-11	21	24	56*	7
CCNC(=S)NNC(=O)c1ccc(OC)cc1	4	5	7	0	0	-4	x	x
CCOC(=O)C1=C(CC)Nc2ccccc2N=C1NC(=O)CCNC(C)=O	3	2	24	-3	-20	-1	x	x
CCOC(=O)c1ccc(NC(=O)Cn2nnc(-c3ccccc3F)n2)cc1	-12	7	23	-9	-24	-3	x	x
COc1ccc(OCC(=O)NNC(=S)NC(=O)c2ccc([N+](=O)[O-])cc2)cc1	-14	2	34	-5	-8	-11	x	x
Cn1c(CC(=O)Nc2ccc(Cl)c(Cl)c2)n[nH]c1=S	6	2	10	1	5	1	x	x
C/C(=N\NC(=O)C(N)=O)c1cccc([N+](=O)[O-])c1	21	0	18	13	-9	-2	x	x
Cc1sc2ncnc(N3CCC(C(=O)Nc4ccccc4C(C)(C)C)CC3)c2c1C	-31	9	27	2	26	x	x	x
N#C/C(=N\Nc1ccc([N+](=O)[O-])cc1)C(N)=S	17	5	90*	8	-30	4	64*	51*

Screens (PubChem BioAssay)
